Our source for the IC50 values is ChEMBL document CHEMBL1159325, “Pseudoirroratin A, a new cytotoxic ent-kaurene diterpene from Isodon pseudo-irrorata” (J Nat Prod, 2002).

Structures are written as SMILES.

Assay type in all cases: functional, cell-based
Experiment [1] concerns LNCaP. As to the kind of experiment: Cytotoxicity against human LNCAP cells by MTT assay. The gist of the method:
(§1)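 Cytotoxicity was run on human cell lines (Lu1, SW626, LNCaP, KB, and the HOG.R5 reporter line derived from parental HOS cells) following a previously established protocol. Camptothecin served as the positive control, and results were expressed as IC50.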
In general terms: Formazan colour is commonly taken as a measure of viable cells.

In experiment [2] the test system is SW626. As to the kind of experiment: Cytotoxicity against human SW626 cells by MTT assay. The method, boiled down:
as §1

Experiment [3] has as its system Lu1. Kind of experiment: Cytotoxicity against human Lu1 cells by MTT assay. The gist of the method: as §1
Experiment [4] deals with KB. As to the kind of experiment: Cytotoxicity against human KB cells by MTT assay. The gist of the method:
as §1

The test system of experiment [5] is HOS. As to the kind of experiment: Cytotoxicity against human HOS cells by MTT assay.
Experiment [6] can be described thus: Cytotoxicity against human HOG.R5 cells by MTT assay. The gist of the method: as §1

Regarding `C=C1C(=O)[C@]23[C@H](O)C[C@@H]4C(C)(C)CCC[C@]45CO[C@](O)(C[C@@H]1[C@H]2O)[C@@H]53` [PSEUDOIRRORATIN A], the IC50 is 2590 nM in experiment [1]; 570 nM in experiment [2]; 750 nM in experiment [3]; 2590 nM in experiment [4]; 1440 nM in experiment [5].
In the case of `CC[C@@]1(O)C(=O)OCc2c1cc1n(c2=O)Cc2cc3ccccc3nc2-1` [CAMPTOTHECIN], the IC50 is 86.1 nM in experiment [1]; 28.7 nM in experiment [2]; 28.7 nM in experiment [3]; 28.7 nM in experiment [4]; 28.7 nM in experiment [6].

The term IC50 denotes the midpoint of a concentration-inhibition curve. Lower therefore signals higher potency.
